# High-throughput results deposited in PubChem by Broad Institute.
# CFTR F508del cor = CFTR F508del correction in bronchial cells; actives 0.36% (n = 350,000); CFBE cells, YFP halide quenching; stimulated with forskolin plus potentiator P3; % fluorescence drop versus neutral controls; AID 720511; activity (quench increase), % at 7.58 µM;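 active = mean added fluorescence quench of at least 8% versus neutral control, with both replicates also reaching 8%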;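 note: cells transiently co-express mutant CFTR-F508del with the halide-sensitive YFP; corrector assay measuring rescue of mutant channel to the surface after 24 h compound exposure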
# E-selectin induc = induces E-selectin expression in human endothelial cells | actives 0.37% (n = 260,000) | HUVEC E-selectin immunofluorescence imaging; normalized: neutral wells 0, TNF-alpha wells 100 | AID 686992 | activation, % at 7.58 µM;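 active = mean E-selectin-positive cell signal at least 10% of the positive control, reached in at least 60% of replicates, without over 20% cell loss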
# Target sequence (P16581 whole entry, looked up): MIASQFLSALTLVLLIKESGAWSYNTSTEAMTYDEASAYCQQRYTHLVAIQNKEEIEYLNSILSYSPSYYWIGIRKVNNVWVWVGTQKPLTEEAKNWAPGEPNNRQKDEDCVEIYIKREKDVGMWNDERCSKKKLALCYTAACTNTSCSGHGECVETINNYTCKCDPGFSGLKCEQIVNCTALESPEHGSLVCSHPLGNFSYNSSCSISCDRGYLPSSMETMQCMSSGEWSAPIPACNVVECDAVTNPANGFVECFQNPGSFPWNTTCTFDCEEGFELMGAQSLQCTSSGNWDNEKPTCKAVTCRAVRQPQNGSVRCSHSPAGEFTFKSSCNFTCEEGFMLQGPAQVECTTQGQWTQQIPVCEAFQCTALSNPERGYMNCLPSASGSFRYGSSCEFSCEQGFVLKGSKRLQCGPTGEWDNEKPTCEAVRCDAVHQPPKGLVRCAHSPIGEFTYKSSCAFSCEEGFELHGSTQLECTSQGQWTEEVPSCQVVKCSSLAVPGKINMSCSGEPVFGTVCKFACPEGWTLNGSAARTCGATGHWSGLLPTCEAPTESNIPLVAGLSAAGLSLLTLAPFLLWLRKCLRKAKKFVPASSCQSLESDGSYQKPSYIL
#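 Read-out: % PE-positive cells | Test system: HUVEC | Doses: One compound dose added by pin transfer | Buffer or medium: EGM-2 over gelatin coat | Signal: Immunofluorescence imaging | Benchmarks: TNF-alpha, DMSO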
# XiGFP reactiv = activators of X-chromosome reactivation in mouse fibroblasts; actives 0.055% (n = 360,000); XiGFP mouse fibroblasts, % GFP-positive cells imaging, 3 d; cells co-treated with 5-aza-dC sensitizer; scaled so ellipticine positive control = 100%; activation, % at 7.58 µM;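 active = mean normalized replicate activation at least 10% and every replicate at or above 10%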
#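 Material: SV40-immortalized XiGFP fibroblast cells, line 68-5-11 | Buffer or medium: DMEM containing 5-aza-dC | Dosing: One concentration, pinned | Times: 3 d treatment, 15 min room-temperature fixation | Controls: Ellipticine 6 µM positive control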
# Hits are given with their value; - = inactive; . = not tested or not shown. Hits are enriched below; roughly 0.61% of the tested compounds scored in any of these assays.
SMILES,CFTR F508del cor,E-selectin induc,XiGFP reactiv
COc1ccc(S(=O)(=O)Nc2ccc3c(c2)CC(=O)N([C@@H](C)CO)C[C@@H](C)[C@@H](CN(C)C(=O)NC2CCCCC2)O3)cc1,-,74,-
C[C@H](CO)N1C[C@H](C)[C@@H](CN(C)Cc2ccc(C(F)(F)F)cc2)Oc2c(NS(C)(=O)=O)cccc2C1=O,-,198,-
CC(C)NC(=O)Nc1cccc2c1O[C@H](CN(C)Cc1ccncc1)[C@@H](C)CN([C@H](C)CO)C2=O,-,81,-
CC(C)CC#Cc1cnc2c(c1)C(=O)N([C@H](C)CO)C[C@H](C)[C@@H](CN(C)C(=O)c1cccc(F)c1)O2,-,-,-
COc1ccccc1CNCc1ccc2c(c1)OCO2,-,-,-
O=C(NCC[C@H]1CC[C@@H](NC(=O)C2CCOCC2)[C@H](CO)O1)c1ccc(F)cc1,-,-,-
CCOC(=O)c1c(NC(=O)COC(=O)c2nccnc2N)sc2c1CCC2,-,-,-
O=C(C[C@@H]1C[C@H]2c3cc(NC(=O)c4cccnc4)ccc3O[C@H]2[C@H](CO)O1)NCc1cccc(F)c1,-,-,-
C[C@@H]1CN([C@@H](C)CO)S(=O)(=O)c2ccc(-c3ccncc3)cc2O[C@@H]1CN(C)Cc1ccc(Oc2ccccc2)cc1,-,-,-
COc1ccc(S(=O)(=O)N[C@H]2C=C[C@H](CC(=O)NCCc3ccccc3)O[C@@H]2CO)cc1,-,-,-
CC=Cc1ccc2n(c1=O)C[C@@H]1[C@@H](CO)[C@H](C(=O)NCc3ccccn3)N(CCC)[C@H]21 (mixture of isomers),-,-,-
c1ccc(CCNc2ccnc3cc4ccccc4cc23)cc1,-,-,-
CN1C(=O)c2cc(NC(=O)c3ccc(Cl)cc3)ccc2OC[C@H]2O[C@@H](CC(=O)NCc3cccc(F)c3)CC[C@H]21,-,-,-
CC(=O)Oc1ccc(-c2cc3ccc(OC(C)=O)cc3oc2=O)cc1,-,-,-
CN1C(=O)c2cc(NC(=O)c3ccc(Cl)cc3)ccc2OC[C@@H]2O[C@H](CC(=O)NCc3cccc(F)c3)CC[C@H]21,12.4,-,-
C[C@H](CO)N1C[C@H](C)[C@H](CN(C)S(=O)(=O)c2ccc(Cl)cc2)Oc2ccc(NC(=O)Nc3ccc(F)cc3)cc2CC1=O,-,40,-
C[C@H](CO)N1C[C@H](C)[C@@H](CN(C)Cc2ccc(C(F)(F)F)cc2)Oc2ccc(NC(=O)Cc3cn(C)c4ccccc34)cc2CC1=O,-,-,-
C[C@H](CO)N1C[C@H](C)[C@H](CN(C)Cc2ccc(Oc3ccccc3)cc2)Oc2c(NS(C)(=O)=O)cccc2C1=O,-,30.8,-
O=C(NCc1ccccc1F)[C@@H]1[C@@H](CO)[C@@H]2Cn3c(cccc3=O)[C@@H]2N1CC1CC1,-,-,-
CNC(=O)C[C@H]1CC[C@H]2[C@@H](COc3ccc(NC(=O)c4cccc(F)c4)cc3C(=O)N2C)O1,-,91.9,-
Cc1nc(C(=O)Nc2ccc(Cl)cc2)sc1C1(C)CC(c2cccc([N+](=O)[O-])c2)=NO1 (centres undefined),-,.,-
CN(Cc1ccc(F)cc1)Cc1nc(CCc2ccccc2)no1,-,-,-
O=C(O)CSc1ncccn1,-,-,53
C[C@H]1CN([C@@H](C)CO)C(=O)c2cc(NC(=O)Nc3ccc(F)cc3)ccc2O[C@@H]1CN(C)C(=O)NC1CCCCC1,-,-,-
C[C@@H]1CN([C@@H](C)CO)C(=O)c2cc(-c3cccc(F)c3)cnc2O[C@@H]1CN(C)S(C)(=O)=O,-,-,-
SMILES,CFTR F508del cor,E-selectin induc,XiGFP reactiv
CC(NC(=O)COC(=O)CCc1nc2ccccc2c(=O)[nH]1)c1ccccc1 (centres undefined),-,49.0,-
Fc1ccc(NC(=S)Nc2ccc(Cl)cc2Cl)cc1,.,.,-
COc1ccccc1CCC(=O)N1CCC(n2nccc2NC(=O)CC(C)C)CC1,-,-,-
CC(C)Nc1ccc(Nc2ccnc3cc4ccccc4cc23)cc1,27,.,-
CCn1nc(CC(=O)O)c2ccccc2c1=O,-,185.1,-
N#C[C@@H]1[C@@H](c2ccc(C#CC3(O)CCCC3)cc2)[C@@H](CO)N1C(=O)C1CCCCC1,-,-,-
Cc1ccc(S(=O)(=O)N(C)C[C@H]2Oc3ccc(NC(=O)Nc4ccc5c(c4)OCO5)cc3CC(=O)N([C@H](C)CO)C[C@H]2C)cc1,-,-,-
